For 40 molecules, fluorescence slope and inhibition results are on record in PubChem BioAssay.

Values without a mark were called inactive.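 How the source made its calls, unless noted: active means inhibition at or above 50% at 10 µM; inactive means inhibition below 50%.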

The target of the first assay is Muscarinic acetylcholine receptor M4 (Homo sapiens) (UniProt P08173). In words: compounds altering M4/GIRK thallium flux, either direction, primary screen, M4 allosteric agonist project, cell-based, HEK293 M4/GIRK, BTC-AM (AID 625;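 active means fluorescence slope after compound addition differing from the mean of all tested samples at 99.7% confidence, mostly higher but some lower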;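 further: thallium influx through GIRK channels coupled to M4 in HEK293 cells with BTC-AM dye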). Particulars: at 10 µM, actives lie on both sides. The gist of the method: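 Material: M4/GIRK1/GIRK2 stable HEK293 cell line. Medium: pH 7.3 thallium assay buffer. Dosing: single compound concentration, 10 µM final. Schedule: 1 h dye loading, 2 min kinetic read. Measured by: kinetic fluorescence with BTC-AM dye. Read-out: post-addition slope, 15–24 s, of baseline-normalized fluorescence. Benchmarks: carbachol and DMSO controls.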
Muscarinic acetylcholine receptor M4 (Homo sapiens), sequence (P08173 whole entry, looked up): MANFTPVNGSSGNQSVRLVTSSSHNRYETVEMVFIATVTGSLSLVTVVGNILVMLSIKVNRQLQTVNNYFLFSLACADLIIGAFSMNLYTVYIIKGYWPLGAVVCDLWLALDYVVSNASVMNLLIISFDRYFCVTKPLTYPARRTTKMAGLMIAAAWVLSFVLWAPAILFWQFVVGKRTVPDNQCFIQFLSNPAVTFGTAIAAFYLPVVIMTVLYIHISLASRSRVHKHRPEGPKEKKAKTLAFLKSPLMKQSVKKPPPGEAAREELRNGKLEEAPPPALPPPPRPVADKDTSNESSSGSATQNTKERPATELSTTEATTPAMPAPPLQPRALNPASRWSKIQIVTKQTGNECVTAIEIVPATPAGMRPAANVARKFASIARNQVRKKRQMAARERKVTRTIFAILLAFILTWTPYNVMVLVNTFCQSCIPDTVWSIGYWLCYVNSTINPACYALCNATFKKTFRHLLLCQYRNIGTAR
As to `Cn1c(SCc2cccc3ccccc23)nnc1-c1ccco1`, the fluorescence slope was 0.00593.

Consider `COc1ccc(CC(=O)OCC(=O)NC(=O)NC2CCCCC2)cc1`, for which the fluorescence slope was 0.00502.

Take `CCn1c(C)nc2cc(C(=O)OC(C(F)(F)C(F)F)C(F)(F)C(F)F)ccc21`: the fluorescence slope was 0.00666.

As to `CCCn1c2c(c(O)c(C(=O)NC)c1=O)CCCC2`, the fluorescence slope was 0.00821.

As for `COCCNC(=O)CN(C)S(=O)(=O)c1ccc2c(c1)OCCO2`, the fluorescence slope is 0.00472.

Turning to `O=C(CN1C(=O)CC(c2ccco2)Sc2ccccc21)Nc1ccc2c(c1)OCCO2` (stereo not given), the fluorescence slope is 0.0054.

As for `COc1ccc2c(c1)CCc1c(C(=O)NCc3cccnc3)noc1-2`, the fluorescence slope is 0.00462.

For `OCc1nc(CO)n(Cc2ccccc2)n1`, the fluorescence slope was 0.00536.

With `CC(=O)Nc1ccc(NC(=O)c2ccccc2N(C)S(C)(=O)=O)cc1`, the fluorescence slope is 0.00563.

For the molecule `Cc1noc(NS(=O)(=O)c2ccc(NC(=O)CCC3CCCC3)cc2)c1C`, the fluorescence slope was 0.00725.

With `CCCNC(=O)c1c(N)n(-c2cc(OC)cc(OC)c2)c2nc3ccccc3nc12`, the fluorescence slope was 0.00602.

For the molecule `Cc1ccc(CN2C(=O)CCC2C(=O)NCC2CCCO2)cc1` (stereo not given), the fluorescence slope is 0.0066.

For `COc1ccc(CC(NC(C)=O)C(=O)NC2CCN(c3nc(C)cc(C)c3C#N)CC2)c(OC)c1` (stereo not given), the fluorescence slope was 0.00702.

Turning to `CC1(C)CC(=O)c2c(O)cc(O)cc2O1`, the fluorescence slope was 0.00586.

`COc1ccc(C2C(C#N)=C(C)NC3=C2C(=O)CC(C)(C)C3)c(OC)c1` (stereo not given): the fluorescence slope was 0.00543.

For the molecule `CC(C(=O)OCn1nnc2ccccc2c1=O)N1C(=O)c2ccccc2C1=O` (stereo not given), the fluorescence slope is 0.00486.

On to `CCOCCn1cnc2sc(C(=O)Nc3nc(C)c(C(=O)OCC)s3)c(C)c2c1=O`, for which the fluorescence slope was 0.0063.

On to `CCC(=NC(C)c1ccccc1)c1c(O)n(C)c(=O)n(C)c1=O` (stereo not given), for which the fluorescence slope was 0.00372.

As for `COc1cc(=O)[nH]c(SCc2c(F)c(F)c(F)c(F)c2F)n1`, the fluorescence slope is 0.00944.

As to `CCCC(=O)N1CCN(c2ccc(NC(=O)c3ccc(Br)o3)cc2)CC1`, the fluorescence slope was 0.00487.

On to `COc1ccc(Cc2nn3c(-c4cc(OC)c(OC)c(OC)c4)nnc3s2)cc1`, for which the fluorescence slope was 0.00585.

As to `CC(C)CCNC(=O)CCNS(=O)(=O)c1ccc(Cl)cc1`, the fluorescence slope was 0.00577.

For `CCn1c(C(=O)OC)cc2c1ccn2-c1ccc(F)cc1`, the fluorescence slope is 0.00586.

On to `O=C(CSc1nnc(Cc2ccccc2)n1C1CCCCC1)N1CCOCC1`, for which the fluorescence slope was 0.00611.

As to `CC(=O)c1c(C)[nH]c(C(=O)Nc2ccc3c(c2)OCCO3)c1C`, the fluorescence slope is 0.00406.

For the molecule `COCCn1nnnc1C(C(C)C)N(Cc1cccnc1)Cc1ccccc1Cl` (stereo not given), the fluorescence slope is 0.00529.

In the case of `Cc1c(Cc2ccccc2)sc(N)c1C(N)=O`, the fluorescence slope is 0.00569.

In the case of `O=C(CN(c1ccc(F)cc1)S(=O)(=O)c1ccc2c(c1)OCCO2)NCC1CCCO1` (stereo not given), the fluorescence slope was 0.00466.

`O=C(Nc1ccccc1)c1cccnc1N1CCOCC1`: the fluorescence slope was 0.00425.

In the case of `Cc1c(NC(=O)CN2c3cccc4cccc(c34)S2(=O)=O)c(=O)n(-c2ccccc2)n1C`, the fluorescence slope is 0.00478.

As to `Cc1ccc(S(=O)(=O)NCCC(=O)OCn2nnc3ccccc3c2=O)cc1`, the fluorescence slope was 0.00588.

On to `c1ccc2nc(-c3nc4ccccc4[nH]3)ccc2c1`, for which the fluorescence slope is 0.00356.

`COc1ccc(-n2nnc3c(=O)n(C/C=C/c4ccccc4)cnc32)cc1`: the fluorescence slope is 0.00695.

Turning to `O=C(Nc1ccccc1C(=O)N1CCCCCC1)c1cccc(S(=O)(=O)N2CCOCC2)c1`, the fluorescence slope was 0.00535.

As to `CCOC(=O)C1=C(C)N(C)C(C)=C(C(=O)OCC)C1c1cccnc1`, the fluorescence slope was 0.00631.

On to `O=C(Nc1ccc(Cc2ccncc2)cc1)C1CC1`, for which the fluorescence slope is 0.00686.

With `CCOC(=O)c1oc2ccccc2c1CSc1nnnn1-c1ccc(OC)cc1`, the fluorescence slope is 0.00514.

Consider `COc1cc(C2c3c(oc4c(C)cc(C)cc4c3=O)C(=O)N2Cc2cccnc2)cc(OC)c1OC` (stereo not given), for which the fluorescence slope is 0.0049.

In the case of `CC(=O)N1CCc2cc(S(=O)(=O)NCCC3=CCCCC3)ccc21`, the fluorescence slope is 0.00546.

With `CC1=C(C(=O)OCCOC(C)C)C(c2cc3c(cc2Br)OCO3)C2=C(CCCC2=O)N1` (stereo not given), the fluorescence slope is 0.00686.

Test system in the next assay: not listed separately
In words: inhibitors of Sendai virus-induced IRF3 signaling, primary screen, TLR/RLR signaling modifier project, cell-based, Sendai virus stimulus, luciferase, 10K MLSCN set (AID 602276).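 Further: firefly luciferase from ISG56 promoter only with Renilla not read in this screen; 0% = Sendai virus plus DMSO and 100% = medium plus DMSO without virus.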 The settings on record: HEK293 RL24 IRF3 luciferase reporter, at 10 µM, stronger effect = higher value. (Reporter assays use an easily measured gene product as a stand-in for the process of interest.)
`Cn1c(SCc2cccc3ccccc23)nnc1-c1ccco1`: the inhibition (usually the change of the read-out against control, counted positive when it falls) is -8.19%.

On to `COc1ccc(CC(=O)OCC(=O)NC(=O)NC2CCCCC2)cc1`, for which the inhibition was 9.64%.

As to `CCn1c(C)nc2cc(C(=O)OC(C(F)(F)C(F)F)C(F)(F)C(F)F)ccc21`, the inhibition was 7.52%.

Consider `CCCn1c2c(c(O)c(C(=O)NC)c1=O)CCCC2`, for which the inhibition was 26.6%.

As to `COCCNC(=O)CN(C)S(=O)(=O)c1ccc2c(c1)OCCO2`, the inhibition was 11.9%.

In the case of `O=C(CN1C(=O)CC(c2ccco2)Sc2ccccc21)Nc1ccc2c(c1)OCCO2` (stereo not given), the inhibition was 14.9%.

Consider `COc1ccc2c(c1)CCc1c(C(=O)NCc3cccnc3)noc1-2`, for which the inhibition was -37.2%.

For the molecule `OCc1nc(CO)n(Cc2ccccc2)n1`, the inhibition was 7.11%.

For the molecule `CC(=O)Nc1ccc(NC(=O)c2ccccc2N(C)S(C)(=O)=O)cc1`, the inhibition was 11.7%.

In the case of `Cc1noc(NS(=O)(=O)c2ccc(NC(=O)CCC3CCCC3)cc2)c1C`, the inhibition is 19.6%.

Consider `CCCNC(=O)c1c(N)n(-c2cc(OC)cc(OC)c2)c2nc3ccccc3nc12`, for which the inhibition was 8.54%.

With `Cc1ccc(CN2C(=O)CCC2C(=O)NCC2CCCO2)cc1` (stereo not given), the inhibition is -7.7%.

As for `COc1ccc(CC(NC(C)=O)C(=O)NC2CCN(c3nc(C)cc(C)c3C#N)CC2)c(OC)c1` (stereo not given), the inhibition was -9.6%.

Consider `CC1(C)CC(=O)c2c(O)cc(O)cc2O1`, for which the inhibition was 5.4%.

Regarding `COc1ccc(C2C(C#N)=C(C)NC3=C2C(=O)CC(C)(C)C3)c(OC)c1` (stereo not given), the inhibition was 15.1%.

`CC(C(=O)OCn1nnc2ccccc2c1=O)N1C(=O)c2ccccc2C1=O` (stereo not given): the inhibition was 12.3%.

Turning to `CCOCCn1cnc2sc(C(=O)Nc3nc(C)c(C(=O)OCC)s3)c(C)c2c1=O`, the inhibition is 11.8%.

For `CCC(=NC(C)c1ccccc1)c1c(O)n(C)c(=O)n(C)c1=O` (stereo not given), the inhibition was 8.09%.

On to `COc1cc(=O)[nH]c(SCc2c(F)c(F)c(F)c(F)c2F)n1`, for which the inhibition is -4.06%.

Turning to `CCCC(=O)N1CCN(c2ccc(NC(=O)c3ccc(Br)o3)cc2)CC1`, the inhibition is -9.3%.

`COc1ccc(Cc2nn3c(-c4cc(OC)c(OC)c(OC)c4)nnc3s2)cc1`: the inhibition is 14.7%.

As to `CC(C)CCNC(=O)CCNS(=O)(=O)c1ccc(Cl)cc1`, the inhibition is 22.9%.

For `CCn1c(C(=O)OC)cc2c1ccn2-c1ccc(F)cc1`, the inhibition is -52.7%.

As to `O=C(CSc1nnc(Cc2ccccc2)n1C1CCCCC1)N1CCOCC1`, the inhibition is -13%.

In the case of `CC(=O)c1c(C)[nH]c(C(=O)Nc2ccc3c(c2)OCCO3)c1C`, the inhibition was -15.9%.

As to `COCCn1nnnc1C(C(C)C)N(Cc1cccnc1)Cc1ccccc1Cl` (stereo not given), the inhibition is 9.31%.

Take `Cc1c(Cc2ccccc2)sc(N)c1C(N)=O`: the inhibition is 9.38%.

Turning to `O=C(CN(c1ccc(F)cc1)S(=O)(=O)c1ccc2c(c1)OCCO2)NCC1CCCO1` (stereo not given), the inhibition is 17%.

For the molecule `O=C(Nc1ccccc1)c1cccnc1N1CCOCC1`, the inhibition is 4.9%.

Take `Cc1c(NC(=O)CN2c3cccc4cccc(c34)S2(=O)=O)c(=O)n(-c2ccccc2)n1C`: the inhibition is 8.89%.

On to `Cc1ccc(S(=O)(=O)NCCC(=O)OCn2nnc3ccccc3c2=O)cc1`, for which the inhibition was 15.2%.

Take `c1ccc2nc(-c3nc4ccccc4[nH]3)ccc2c1`: the inhibition is 11.5%.

Regarding `COc1ccc(-n2nnc3c(=O)n(C/C=C/c4ccccc4)cnc32)cc1`, the inhibition was 12.8%.

Consider `O=C(Nc1ccccc1C(=O)N1CCCCCC1)c1cccc(S(=O)(=O)N2CCOCC2)c1`, for which the inhibition was 3.13%.

Take `CCOC(=O)C1=C(C)N(C)C(C)=C(C(=O)OCC)C1c1cccnc1`: the inhibition is -2.74%.

Regarding `O=C(Nc1ccc(Cc2ccncc2)cc1)C1CC1`, the inhibition is 7.94%.

`CCOC(=O)c1oc2ccccc2c1CSc1nnnn1-c1ccc(OC)cc1`: the inhibition is 25.7%.

As for `COc1cc(C2c3c(oc4c(C)cc(C)cc4c3=O)C(=O)N2Cc2cccnc2)cc(OC)c1OC` (stereo not given), the inhibition was -24.2%.

Regarding `CC(=O)N1CCc2cc(S(=O)(=O)NCCC3=CCCCC3)ccc21`, the inhibition is 12.2%.

On to `CC1=C(C(=O)OCCOC(C)C)C(c2cc3c(cc2Br)OCO3)C2=C(CCCC2=O)N1` (stereo not given), for which the inhibition is 20.8%.
